Calls of active or inactive are those of the source. The rule behind the calls is not given here.
Assays:
Rattus norvegicus [1] = species: Rattus norvegicus; assay: Activation of ERK in […] rat striatal neuronal N548 mutant cells at 10 uM after 6 hrs by Western blotting; conditions: 50 uM, in the assay text read “50 uM” for “10 uM”
Summary of the method: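 N548 mutant htt-expressing striatal cells were exposed to compound or vehicle (0.1% DMSO) in serum-deprived medium (0.5% FCS, 39°C). Lysates were analysed by Western blotting with a phospho-specific antibody against threonine 202/tyrosine 204 ERK. Total ERK and tubulin served as controls.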

Rattus norvegicus [2] = species: Rattus norvegicus; assay: Activation of AKT in rat striatal neuronal N548 mutant cells at 50 uM by Western blotting
Summary of the method: (§1)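 N548 mutant htt-expressing striatal cells were treated with compound or vehicle (0.1% DMSO) in serum-deprived medium (0.5% FCS, 39°C) or in 10% serum medium. Lysates were Western blotted with phospho-specific antibodies against AKT Ser473, AKT Thr308 and ERK Thr202/Tyr204. Total AKT, total ERK and tubulin served as controls. The concentration series was read at 8 h.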

Caenorhabditis elegans [3] = assay: Cell death rescue of ASH neuronal cells in Caenorhabditis elegans Huntington's disease model; type: functional, organism-based
Summary of the method: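 pqe-1;Htn-Q150 C. elegans L1 larvae, which express human htt 1–171 with 150Q in ASH neurons, were kept at 15°C in liquid S medium with E. coli OP50 and compound or DMSO (1.5%). A starvation variant used L1-arrested larvae without food at 25°C. ASH survival was scored as GFP fluorescence in live animals, 100 neurons in more than 50 animals per treatment per time point.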

Caenorhabditis elegans [4] = assay: Toxicity in Caenorhabditis elegans Huntington's disease model; type: organism-based; conditions: for TC50: caenorhabditis elegans, in vivo
Drosophila [5] = assay: Cell death rescue of neuronal cells in drosophila Huntington's disease model; type: functional, organism-based
Summary of the method: (§2)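 Flies of Drosophila HD strain 8534, which express human htt 1–170 with 120Q in the eye, were fed compound mixed into food (renewed every 2 days) or vehicle (0.1% DMSO) at 25°C. Rhabdomeres per ommatidium were counted by the pseudopupil technique at 9 days post-eclosion, blinded, with equal numbers of males and females. 8–10 flies per treatment, 35 ommatidia each; Student's t test.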

Drosophila [6] = assay: Toxicity in drosophila Huntington's disease model; type: organism-based; conditions: in vivo
[7] = Cell death rescue in rat striatal neuron N548 mutant cells relative to rotenone; type: functional
[8] = Cell death rescue in rat striatal neuron N548 mutant cells; type: functional
[9] = Toxicity in rat striatal neuronal N548 mutant cells; conditions: read-out: TC50 (the source's name)
Rattus norvegicus [10] = species: Rattus norvegicus; assay: Activation of AKT in rat striatal neuronal N548 mutant cells after 8 hrs by Western blotting; summary of the method: as §1
Rattus norvegicus [11] = species: Rattus norvegicus; assay: Cell death rescue in rat striatal neuronal N548 mutant cells analysed every day for 7 days at 10 uM by trypan blue dye-exclusion assay; type: functional
Summary of the method: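 Death was induced in N548 mutant cells by switching to 0.5% FCS medium at 39°C, with compound or DMSO present. Viability was measured daily for 7 days by automated trypan blue (0.4%) dye exclusion, counting at least 200 cells per sample and reporting % trypan blue-negative cells. Two independent experiments were run, each in duplicate.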

[12] = target: Tyrosine-protein kinase JAK2 (Rattus norvegicus) (UniProt Q62689); assay: Activation of JAK2 in rat striatal neuronal N548 mutant cells
Chain of Tyrosine-protein kinase JAK2 (Rattus norvegicus) (Q62689 whole entry): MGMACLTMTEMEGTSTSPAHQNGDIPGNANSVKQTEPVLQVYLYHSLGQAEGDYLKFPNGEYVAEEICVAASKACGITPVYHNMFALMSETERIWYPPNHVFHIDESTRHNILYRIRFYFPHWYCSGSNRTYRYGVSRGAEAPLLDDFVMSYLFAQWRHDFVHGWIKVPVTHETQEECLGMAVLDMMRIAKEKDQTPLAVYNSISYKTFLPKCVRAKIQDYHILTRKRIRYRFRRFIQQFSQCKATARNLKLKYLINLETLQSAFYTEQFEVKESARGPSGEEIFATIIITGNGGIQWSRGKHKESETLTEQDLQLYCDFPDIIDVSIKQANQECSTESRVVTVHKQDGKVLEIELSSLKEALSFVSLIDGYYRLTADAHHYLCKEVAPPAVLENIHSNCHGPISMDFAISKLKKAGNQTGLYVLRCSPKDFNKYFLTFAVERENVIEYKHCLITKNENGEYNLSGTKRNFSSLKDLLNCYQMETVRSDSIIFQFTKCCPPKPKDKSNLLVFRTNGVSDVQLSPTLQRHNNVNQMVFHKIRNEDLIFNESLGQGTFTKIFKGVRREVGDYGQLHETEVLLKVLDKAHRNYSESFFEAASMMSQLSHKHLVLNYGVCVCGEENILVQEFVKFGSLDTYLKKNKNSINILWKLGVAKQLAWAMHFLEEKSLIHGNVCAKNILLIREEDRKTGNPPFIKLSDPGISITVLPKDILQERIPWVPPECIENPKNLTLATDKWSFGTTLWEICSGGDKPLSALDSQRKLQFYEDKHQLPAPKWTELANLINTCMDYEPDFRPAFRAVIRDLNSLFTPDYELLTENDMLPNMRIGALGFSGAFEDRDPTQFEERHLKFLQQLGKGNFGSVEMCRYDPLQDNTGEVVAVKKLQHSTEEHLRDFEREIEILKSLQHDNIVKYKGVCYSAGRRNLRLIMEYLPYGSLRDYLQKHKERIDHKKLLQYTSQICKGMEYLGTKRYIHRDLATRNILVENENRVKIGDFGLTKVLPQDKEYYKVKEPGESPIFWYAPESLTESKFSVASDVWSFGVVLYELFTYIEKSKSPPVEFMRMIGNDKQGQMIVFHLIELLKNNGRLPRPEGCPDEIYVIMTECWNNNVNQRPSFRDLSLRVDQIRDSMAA

[13] = target: Glycogen synthase kinase-3 alpha (Rattus norvegicus) (UniProt P18265); assay: Activation of GSKalpha in rat striatal neuronal N548 mutant cells
Chain of Glycogen synthase kinase-3 alpha (Rattus norvegicus) (P18265 whole entry): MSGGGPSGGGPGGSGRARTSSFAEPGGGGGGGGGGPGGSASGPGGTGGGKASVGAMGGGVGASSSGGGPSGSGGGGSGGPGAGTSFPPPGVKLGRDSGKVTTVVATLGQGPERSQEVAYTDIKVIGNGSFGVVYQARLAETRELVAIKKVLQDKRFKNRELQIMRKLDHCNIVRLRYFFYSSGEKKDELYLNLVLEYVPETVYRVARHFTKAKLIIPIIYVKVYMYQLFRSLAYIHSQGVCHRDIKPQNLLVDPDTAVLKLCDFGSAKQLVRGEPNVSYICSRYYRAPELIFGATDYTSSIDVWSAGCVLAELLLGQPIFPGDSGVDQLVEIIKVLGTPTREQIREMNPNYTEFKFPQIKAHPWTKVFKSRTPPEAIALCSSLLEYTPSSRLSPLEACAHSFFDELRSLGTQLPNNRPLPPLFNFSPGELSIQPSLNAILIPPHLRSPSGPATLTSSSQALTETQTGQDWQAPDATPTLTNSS

Drosophila [14] = assay: Decrease in rhabdomere degeneration in Drosophila photoreceptor assessed as number of rhabdomeres per ommatidium at day 9; type: functional, organism-based; summary of the method: as §2
[15] = target: MAP kinase p38 (Homo sapiens) (UniProt O15264+Q15759+Q16539+P53778); assay: Activation of p38 MAPK in rat striatal neuronal N548 mutant cells
Rattus norvegicus [16] = species: Rattus norvegicus; assay: Cell death rescue in DNA-deficient rat striatal neuronal N548 mutant cells at 10 uM; type: functional
[17] = target: Glycogen synthase kinase-3 beta (Rattus norvegicus) (UniProt P18266); assay: Activation of GSKbeta in rat striatal neuronal N548 mutant cells
Chain of Glycogen synthase kinase-3 beta (Rattus norvegicus) (P18266 whole entry, looked up): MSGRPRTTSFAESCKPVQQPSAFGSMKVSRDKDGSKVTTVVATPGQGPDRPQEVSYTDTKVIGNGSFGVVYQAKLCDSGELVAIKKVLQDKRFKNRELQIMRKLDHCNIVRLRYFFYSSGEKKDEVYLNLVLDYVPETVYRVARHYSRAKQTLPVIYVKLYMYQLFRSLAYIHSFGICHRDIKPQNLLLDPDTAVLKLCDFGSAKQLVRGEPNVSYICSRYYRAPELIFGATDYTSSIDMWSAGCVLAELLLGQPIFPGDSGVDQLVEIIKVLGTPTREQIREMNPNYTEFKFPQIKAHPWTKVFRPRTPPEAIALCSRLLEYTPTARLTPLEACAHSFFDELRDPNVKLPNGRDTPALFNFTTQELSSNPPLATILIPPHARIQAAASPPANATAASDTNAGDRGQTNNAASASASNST

Rattus norvegicus [18] = species: Rattus norvegicus; assay: Suppression of cell death in rat striatal neuronal N548 mutant cells assessed as suppression of caspase 7 activation by Western blotting; type: functional
Summary of the method: (§3)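 Serum-deprived N548 mutant cells (0.5% FCS, 39°C) were treated with compound or DMSO. Cleaved active caspase 3 and caspase 7 fragments were detected by Western blotting, with tubulin as loading control.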

Rattus norvegicus [19] = species: Rattus norvegicus; assay: Activation of AKT in rat striatal neuronal N548 mutant cells at 10 uM by Western blotting; summary of the method: as §1
Rattus norvegicus [20] = species: Rattus norvegicus; assay: Activation of ERK in rat striatal neuronal N548 mutant cells at 50 uM by Western blotting; summary of the method: as §1
Rattus norvegicus [21] = species: Rattus norvegicus; assay: Cell death rescue in rat striatal neuronal N548 mutant cells at 10 uM after 2 days by calcein acetoxymethyl ester assay in presence of U0126; type: functional
Rattus norvegicus [22] = species: Rattus norvegicus; assay: Cell death rescue in rat striatal neuronal N548 mutant cells at 10 uM after 2 days by calcein acetoxymethyl ester assay in presence of LY-294002; type: functional
Rattus norvegicus [23] = species: Rattus norvegicus; assay: Activation of NF-kappaB in rat striatal neuronal N548 mutant cells
Rattus norvegicus [24] = species: Rattus norvegicus; assay: Activation of ERK in rat striatal neuronal N548 mutant cells after 8 hrs by Western blotting; summary of the method: as §1
Rattus norvegicus [25] = species: Rattus norvegicus; assay: Activation of AKT in DNA-deficient rat striatal neuronal N548 mutant cells at 10 uM after 6 hrs by Western blotting
Rattus norvegicus [26] = species: Rattus norvegicus; assay: Decrease in ATP levels in rat striatal neuronal N548 mutant cells after 8 hrs in serum-deprived medium by luminescence-based assay in presence of glucose; type: functional
Summary of the method: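 N548 mutant cells were plated at 10^5 cells per 60-mm dish, treated, and after 8 h in serum-deprived medium were lysed. Total ATP was measured by luciferase luminescence (12 s integration), normalized to cell number, and expressed relative to untreated cells at 0 h (100%). Triplicate, mean ± SD.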

Rattus norvegicus [27] = species: Rattus norvegicus; assay: Activation of ERK in rat striatal neuronal N548 mutant cells at 10 uM by Western blotting; summary of the method: as §1
Rattus norvegicus [28] = species: Rattus norvegicus; assay: Cell death rescue in rat striatal neuronal N548 mutant cells by calcein acetoxymethyl ester assay; type: functional
Summary of the method: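 N548 mutant cells in serum-deprived medium (0.5% FCS, 39°C) were treated across a dose range. Viability was read by calcein acetoxymethyl ester fluorescence and expressed as fold increase over DMSO-treated cells. Triplicate wells, mean ± SD.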

[29] = Decrease in htt expression in rat striatal neuron N548 mutant cells assessed as visible htt aggregation after 12 hrs by Western blotting; type: functional; parameters: scale not given: the % may be the effect or the level left
Rattus norvegicus [30] = species: Rattus norvegicus; assay: Suppression of cell death in rat striatal neuronal N548 mutant cells assessed as suppression of caspase 3 activation by Western blotting; type: functional; summary of the method: as §3

CC(C)(C)OC(=O)N[C@@H](CC(=O)O)C(=O)CF
Activity (Rattus norvegicus [1]): Active
Activity (Rattus norvegicus [2]): Active

O=[N+]([O-])c1ccc(O)c([N+](=O)[O-])c1 [2,4-DINITROPHENOL]
EC50 (Caenorhabditis elegans [3]): 700 µM
TC50 (Caenorhabditis elegans [4]): 2000 µM
EC50 (Drosophila [5]): 1250 µM
TC50 (Drosophila [6]): 10000 µM
Activity [7]: 1
EC50 [8]: 200 µM
CC50 [9]: 16000 µM

C=C(C)[C@H]1Cc2c(ccc3c2O[C@@H]2COc4cc(OC)c(OC)cc4[C@@H]2C3=O)O1 [ROTENONE]
EC50 (Caenorhabditis elegans [3]): 2 µM
EC50 (Caenorhabditis elegans [4]; Caenorhabditis elegans): 2 µM
TC50 (Caenorhabditis elegans [4]): 16 µM
Activity (Rattus norvegicus [10]): Dose-dependent effect
Activity (Rattus norvegicus [11]): Active
Activity [12]: inactive
EC50 (Drosophila [5]): 10 µM
Activity [13]: inactive
Activity (Drosophila [14]): Active
Activity [15]: inactive
Activity (Rattus norvegicus [16]): Active
Activity [17]: inactive
Activity (Rattus norvegicus [18]): Active
TC50 (Drosophila [6]): 50 µM
Activity (Rattus norvegicus [19]): Active
Activity (Rattus norvegicus [20]): Active
Activity (Rattus norvegicus [21]): inactive
Activity (Rattus norvegicus [22]): inactive
Activity (Rattus norvegicus [23]): inactive
Activity (Rattus norvegicus [24]): Dose-dependent effect
Activity (Rattus norvegicus [25]): Active
Activity (Rattus norvegicus [26]): inactive
EC50 [8]: 0.5 µM
Activity (Rattus norvegicus [27]): Active
Activity (Rattus norvegicus [28]): Active
Activity [29]: < 1%
Activity (Rattus norvegicus [30]): Active
Activity (Rattus norvegicus [2]): Active
CC50 [9]: 40 µM

[F-].[Na+] [SODIUM FLUORIDE]
Activity [7]: 0.6
EC50 [8]: 2000 µM
CC50 [9]: 10000 µM

From ChEMBL document CHEMBL1147067, “Inhibitors of metabolism rescue cell death in Huntington's disease models” (Proc Natl Acad Sci U S A, 2007)
